# How the values were obtained:
# Staphylococcus aureus [1] = assay: Antibacterial activity against Staphylococcus aureus ATCC 25923 after 24 hrs by NCCLS two fold broth microdilution method; format: functional; conditions: ATCC 25923, 24 h
# Procedure, shortened: (§1)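 Two-fold serial broth microdilution in 96-well plates following NCCLS. Compounds were dissolved in DMSO as stocks, then diluted in Mueller–Hinton broth to final concentrations of 0.5–512 µg/mL. Plates were inoculated and incubated at 37 °C for 24 h, with growth read visually and spectrophotometrically. MIC was taken as the lowest concentration giving complete growth inhibition. Run in triplicate, with a DMSO-plus-inoculum solvent control.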
# Candida albicans = assay: Antifungal activity against Candida albicans ATCC 76615 after 24 hrs by NCCLS two fold broth microdilution method; format: functional; conditions: ATCC 76615, 24 h
# Procedure, shortened: (§2)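 Two-fold serial microdilution following NCCLS. A spore suspension in sterile distilled water was prepared from one-day-old cultures grown on Sabouraud agar and adjusted to a final 1–5 × 10^3 spores/mL. DMSO stocks were diluted in RPMI 1640 to eleven concentrations (0.5–512 µg/mL), inoculated and held at 35 °C for 24 h. Growth was read visually and spectrophotometrically, MIC was the lowest concentration with complete inhibition, and runs were in triplicate.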
# Salmonella typhi = assay: Antibacterial activity against Bacillus typhi after 24 hrs by NCCLS two fold broth microdilution method; format: functional, Salmonella enterica subsp. enterica serovar Typhi; conditions: Salmonella enterica
# Procedure, shortened: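 Two-fold serial broth microdilution per NCCLS. DMSO stocks diluted in Mueller–Hinton broth to 512, 256, 128, 64, 32, 16, 8, 4, 2, 1, 0.5 µg/mL. Chloromycin and norfloxacin as reference drugs; DMSO with inoculum, no drug, as solvent control. Incubation 37 °C for 24 h. Growth read visually and spectrophotometrically. MIC is the lowest concentration completely inhibiting growth; triplicate.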
# Micrococcus luteus = assay: Antibacterial activity against Micrococcus luteus ATCC 4698 after 24 hrs by NCCLS two fold broth microdilution method; format: functional; conditions: NCTC 2665, 24 h; procedure, shortened: as §1
# Staphylococcus aureus [2] = assay: Antibacterial activity against methicillin-resistant Staphylococcus aureus N315 after 24 hrs by NCCLS two fold broth microdilution method; format: functional; conditions: N315, 24 h
# Procedure, shortened: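 Two-fold serial broth microdilution per NCCLS. Chloromycin and norfloxacin as reference drugs; DMSO with inoculum, no drug, as solvent control. Incubation 37 °C for 24 h. Growth read visually and spectrophotometrically. MIC is the lowest concentration completely inhibiting growth; triplicate.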
# Pichia norvegensis = assay: Antifungal activity against Candida mycoderma after 24 hrs by NCCLS two fold broth microdilution method; format: functional
# Escherichia coli = assay: Antibacterial activity against Escherichia coli ATCC 8099 after 24 hrs by NCCLS two fold broth microdilution method; format: functional; conditions: ATCC 8099, 24 h
# Procedure, shortened: as §1, with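 “NCCLS.” for “NCCLS. Compounds were dissolved in DMSO as stocks, then diluted in Mueller–Hinton broth to final concentrations of 0.5–512 µg/mL.”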
# Cyberlindnera jadinii = assay: Antifungal activity against Candida utilis after 24 hrs by NCCLS two fold broth microdilution method; format: functional; conditions: Williopsis jadinii; procedure, shortened: as §2
# Saccharomyces cerevisiae = assay: Antifungal activity against Saccharomyces cerevisiae after 24 hrs by NCCLS two fold broth microdilution method; format: functional; procedure, shortened: as §2
# Pseudomonas aeruginosa = assay: Antibacterial activity against Pseudomonas aeruginosa ATCC 27853 after 24 hrs by NCCLS two fold broth microdilution method; format: functional; conditions: ATCC 27853, 24 h
# Procedure, shortened: as §1, with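 “NCCLS.” for “NCCLS. Compounds were dissolved in DMSO as stocks, then diluted in Mueller–Hinton broth to final concentrations of 0.5–512 µg/mL.”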
# Aspergillus flavus = assay: Antifungal activity against Aspergillus flavus after 24 hrs by NCCLS two fold broth microdilution method; format: functional; procedure, shortened: as §2
# Bacillus subtilis = assay: Antibacterial activity against Bacillus subtilis ATCC 21216 after 24 hrs by NCCLS two fold broth microdilution method; format: functional; conditions: ATCC 21216, 24 h; procedure, shortened: as §1
# Bacillus = assay: Antibacterial activity against Bacillus proteus ATCC 13315 after 24 hrs by NCCLS two fold broth microdilution method; format: functional; conditions: ATCC 13315, 24 h; procedure, shortened: as §1
Compound,MIC (Staphylococcus aureus [1]) [µg/mL],MIC (Candida albicans) [µg/mL],MIC (Salmonella typhi) [µg/mL],MIC (Micrococcus luteus) [µg/mL],MIC (Staphylococcus aureus [2]) [µg/mL],MIC (Pichia norvegensis) [µg/mL],MIC (Escherichia coli) [µg/mL],MIC (Cyberlindnera jadinii) [µg/mL],MIC (Saccharomyces cerevisiae) [µg/mL],MIC (Pseudomonas aeruginosa) [µg/mL],MIC (Aspergillus flavus) [µg/mL],MIC (Bacillus subtilis) [µg/mL],MIC (Bacillus) [µg/mL]
CC(=O)Nc1ccc(S(=O)(=O)Cc2nc3ccccc3n2Cc2ccccc2Cl)cc1,32,32,16,64,32,512,32,512,512,16,8,32,512
CCCn1c(CS(=O)(=O)c2ccc(NC(C)=O)cc2)nc2ccccc21,128,64,32,256,64,16,128,64,16,128,128,16,64
Nc1ccc(S(=O)(=O)Cc2nc3ccccc3n2Cc2cccc(Cl)c2)cc1,32,512,512,256,512,512,32,512,256,256,16,512,256
CCCCCCCn1c(CS(=O)(=O)c2ccc(NC(C)=O)cc2)nc2ccccc21,8,512,512,512,512,512,64,128,512,512,256,256,256
CCCn1c(CS(=O)(=O)c2ccc(N)cc2)nc2ccccc21,256,64,32,256,128,4,64,64,32,256,8,32,256
Nc1ccc(S(=O)(=O)Cc2nc3ccccc3n2Cc2ccc(F)cc2)cc1,16,32,16,512,512,512,256,128,32,16,256,512,128
Nc1ccc(S(=O)(=O)Cc2nc3ccccc3n2Cc2ccc(Cl)cc2Cl)cc1,8,16,128,64,128,512,16,2,256,32,4,32,128
CCCCCCCCn1c(CS(=O)(=O)c2ccc(NC(C)=O)cc2)nc2ccccc21,64,512,512,256,512,512,512,512,8,256,512,128,256
CCCCCCCCCCCCCCCCCCn1c(CS(=O)(=O)c2ccc(NC(C)=O)cc2)nc2ccccc21,128,512,512,512,512,512,512,512,512,512,512,512,512
CC(=O)Nc1ccc(S(=O)(=O)Cc2nc3ccccc3n2Cc2cccc(F)c2)cc1,512,256,128,512,256,512,128,512,32,256,256,512,256

# Source: ChEMBL document CHEMBL4138085, “Design, synthesis and antimicrobial evaluation of novel benzimidazole-incorporated sulfonamide analogues” (Eur J Med Chem, 2017)
